Assay results collected from several papers.
Compare with care: the assays were run in different laboratories.
Cell line: A-375
Observed: cell growth or viability

SMILES | technique | time | IC50 [nM]
Fc1ccccc1Nc1nc(-c2ccncc2)nc2c1CNCC2 | MTT |  | > 100000
COc1cccc2c1C(=O)c1c(O)c3c(c(O)c1C2=O)C[C@@](O)(C(=O)CO)C[C@@H]3O[C@H]1C[C@H](N)[C@H](O)[C@H](C)O1 |  | 96 h | 32.9
C[C@H]1COCCN1c1nc(N2CCOC[C@@H]2C)c2ccc(-c3cccc(C(=O)NCCOCCOCCOCCONC(=O)c4ccc(F)c(F)c4Nc4ccc(I)cc4F)c3)nc2n1 | WST-1 | 72 h | 11600
CN1CCC(NC2CCc3[nH]c4c(C(N)=O)ccc(-c5ccccc5Cl)c4c3C2)CC1 (stereo not drawn) |  | 96 h | 26.8
COc1cccc(Nc2nc(-c3ccncc3)nc3c2CNCC3)c1 | MTT |  | 37200
CN1CCc2c(c3ccccc3n2Cc2ccc(C(=O)NO)cc2)C1 | CCK-8 | 48 h | 14800
COc1cc(C(=O)c2nc(-c3cccc4[nH]ccc34)c[nH]2)cc2c1OC=CO2 | MTS | 72 h | 11.5
CC(C)(C)c1cnc(CSc2cnc(NC(=O)C3CCN(C(=O)CCCCCCCN4Cc5cc6c(cc5C4)C(=O)N(C4CCC(=O)NC4=O)C6=O)CC3)s2)o1 (stereo not drawn) | MTT |  | 83.3
COc1cc(C(=O)c2nc(-c3cccc4[nH]cnc34)c[nH]2)cc(OC)c1OC | MTS | 72 h | 19.7
COc1ccc(-c2ccc3c(N4CCOC[C@@H]4C)nc(N4CCOC[C@@H]4C)nc3n2)cc1COC(=O)CCOCCOCCOCCONC(=O)c1ccc(F)c(F)c1Nc1ccc(I)cc1F | WST-1 | 72 h | 204
CC(=O)O[C@H]1C(=O)[C@@]2(C)[C@H]([C@H](OC(=O)c3ccccc3)[C@]3(O)C[C@H](OC(=O)[C@H](O)[C@@H](NC(=O)c4ccccc4)c4ccccc4)C(C)=C1C3(C)C)[C@]1(OC(C)=O)CO[C@@H]1C[C@@H]2O | MTS | 72 h | 3
CNc1cccc(Nc2nc(-c3ccncc3)nc3c2CNCC3)c1 | MTT |  | 35200
